# High-throughput results as filed in PubChem.
# RGS4 block = inhibitors of human RGS4; P49798; HEK293 M3R/RGS4 inducible, Fluo-4 calcium flux; hits give high values; triggered by carbachol at its EC20; B-score at 10 µM; 310,000 tested, 0.45% active; AID 463165;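 active = B-score, a plate-corrected calcium signal, over three deviations above library mean, with baseline fluorescence within five deviations of library mean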;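 also: RGS4 expression induced by doxycycline in cells with stable M3 receptor; B-score is computed from the integrated fluorescence ratio over baseline after carbachol; higher B-score means a larger calcium signal and so more RGS4 inhibition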
# Target sequence (P49798 whole entry, looked up): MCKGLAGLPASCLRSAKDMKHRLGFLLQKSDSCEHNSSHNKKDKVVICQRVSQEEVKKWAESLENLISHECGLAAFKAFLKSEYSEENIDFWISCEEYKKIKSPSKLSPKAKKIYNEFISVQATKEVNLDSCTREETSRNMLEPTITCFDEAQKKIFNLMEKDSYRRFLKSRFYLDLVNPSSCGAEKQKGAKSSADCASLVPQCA
# RGS4 act = potentiators or activators of RGS4. HEK293 M3R/inducible RGS4, carbachol calcium flux Fluo4; hits give low values. B-score at 10 µM. 310,000 tested, 0.92% active. AID 463111;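 active = B-score of the integrated calcium signal more than 4 SD below the library mean, with starting fluorescence not abnormally high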;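 also: negative B-score means reduced calcium response which marks RGS4 activation or potentiation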
#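 Also added: carbachol at ECmax as muscarinic agonist stimulus; Assay system: HEK293 cells with stable M3R and inducible RGS4; Timing: overnight RGS4 induction, 30 min dye load 37 °C, 20 min compound RT; Measured by: Fluo4-AM (2 µM) calcium-flux fluorescence, kinetic read.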
# MrgX1 ag = human MrgX1 receptor agonism, primary screen; Q96LB2; MrgX1-HEK293 cells, Fluo-4 calcium fluorescence, agonist mode; hits give high values; B-score at 10 µM; 310,000 tested, 0.44% active; AID 588627;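 active = calcium response B-score plate-corrected fluorescence ratio at least 3 library SD, with starting fluorescence B-score inside 5 SD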
# Target sequence (Q96LB2 whole entry, looked up): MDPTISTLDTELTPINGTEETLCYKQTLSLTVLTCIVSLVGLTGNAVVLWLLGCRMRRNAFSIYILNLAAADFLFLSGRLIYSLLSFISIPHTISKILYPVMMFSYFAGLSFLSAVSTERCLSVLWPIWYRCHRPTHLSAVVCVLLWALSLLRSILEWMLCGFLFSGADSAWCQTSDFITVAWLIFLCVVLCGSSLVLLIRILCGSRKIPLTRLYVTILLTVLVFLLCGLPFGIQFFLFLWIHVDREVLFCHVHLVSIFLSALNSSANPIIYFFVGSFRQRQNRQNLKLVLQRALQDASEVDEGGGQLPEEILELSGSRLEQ
#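 System – MrgX1-expressing HEK293 cells · Incubation – cells plated overnight, dye loaded 0.5 h 37 °C, 0.5 h room temperature · Technique – kinetic Fluo-4 NW fluorescence of intracellular calcium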
# MrgX1 allo act = human MrgX1 positive allosteric modulation, primary screen; MrgX1-HEK293, Fluo-4 calcium flux, FDSS; hits give high values; B-score at 10 µM; 310,000 tested, 0.63% active; AID 588675;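 active = plate-corrected calcium response at least 3 library SD above typical, normal starting fluorescence, not activating the receptor alone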;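 also: compound read alongside a low EC10 to EC30 dose of BAM8-22 agonist; peak minus trough fluorescence over baseline measured at the second addition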
# MrgX1 antagonist = human MrgX1 receptor antagonism, primary screen. Q96LB2. MRGX1-HEK293 calcium flux, Fluo-4, BAM8-22 antagonism; hits give low values. B-score at 10 µM. 310,000 tested, 1.3% active;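 active = calcium-response B-score plate-corrected more than 3 library SD below zero, starting fluorescence within 5 deviations, no agonist response on first addition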;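 also: peak minus trough fluorescence over baseline after final BAM8-22 challenge near maximal dose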
# Starred values were filed as active, the others as inactive; i = inactive; · = no result shown. In the library only some 3.5% were active in any assay of this set; here they are far more common.
SMILES,RGS4 block,RGS4 act,MrgX1 ag,MrgX1 allo act,MrgX1 antagonist
NC(N)=N/N=C/c1ccc(OCc2ccccc2Cl)cc1,i,-10*,i,i,i
Cc1nc2c(C)cccn2c1/C(O)=C1\C(=O)C(=O)N(CCN(C)C)C1c1ccncc1 (stereo not given),i,i,i,i,i
CC(C)Oc1cccc(C2NC(=O)c3ccccc3O2)c1 (stereo not given),i,i,i,i,i
COCCNC(=O)c1cc2c(s1)-c1ccc(Cl)cc1SC2,i,i,i,i,i
Cc1c(C(=O)N(C)C2CCCCC2)sc2ncnc(N3CCN(c4ccccc4F)CC3)c12,i,i,i,i,i
CNS(=O)(=O)c1cccc(C(=O)NCC(C)(C)N2CCCCC2)c1,i,i,i,i,i
CCc1cc2c3c([nH]c2cc1S(=O)(=O)NCCCOC)CC(C)(C)CC3=O,i,i,i,i,i
CC(=O)n1c(-c2ccccc2)c(CO)c2ccccc21,i,i,i,22*,i
O=C(CCC(=O)Nc1ccccc1)NNC(=O)COc1ccccc1,i,i,i,i,i
O=C(CSc1nc2scc(-c3ccccc3)c2c(=O)[nH]1)NCCc1ccccc1,i,i,i,i,i
CCCc1sc(N/N=C/c2ccccn2)nc1-c1ccc(F)cc1,6.5*,i,i,i,i
C#CCNC(=O)C1=C[C@@H](c2ccc(C#C)cc2)[C@H](CCCO)[C@@H](OCC)O1,i,i,i,i,-8.4*
O=c1c2ccccc2nc(COc2ccccc2)n1/N=C/c1ccc(O)cc1O,i,-7.8*,i,i,i
O=C1CC(N2CCSCC2)C(=O)N1c1ccc(F)cc1 (stereo not given),i,i,i,i,i
CCn1nc(C(=O)Nc2ccccc2N2CCCC2)c2ccccc2c1=O,i,-8.7*,i,12*,i
CC(C)c1ccc(C(=O)NNC(=O)c2ccncc2)cc1,i,i,i,i,i
CCOc1cc(-c2nnc(NC(=O)c3ccco3)o2)cc(OCC)c1OCC,i,i,i,i,-4.9*
CN1CCCCC1CCN1c2ccccc2Sc2ccc(S(C)=O)cc21 (stereo not given),i,-7.3*,i,i,i
Cc1cccc(C)c1NC(=O)/C(=C/c1ccco1)c1ccccc1,i,i,i,12*,i
Cc1c(CC(=O)O)c(=O)oc2c(C)c(OCc3ccc(F)cc3F)ccc12,i,i,i,i,i
O=C1CC(c2ccco2)CC(O)=C1C=NCC1CCNCC1 (stereo not given),i,-7.8*,i,i,i
O=C(O)CCC(=O)Nc1ccc(C(=O)OC2CCCCC2)cc1,i,i,i,i,i
C#CCOCCOCCOCCNc1nc(N2CCN(C(=O)Cn3cc(CC(C)O)nn3)CC2)nc(N2CCN(C(=O)[C@H](C)n3cc(CCCN=C(N)N)nn3)CC2)n1 (stereo not given in full),i,i,i,i,i
O=C1N/C(=N\N=C\c2cccs2)SC1Cc1ccc(Cl)cc1 (stereo not given),i,i,i,i,i
COc1ccc(OC)c(/C=N/NC(=O)c2ccc(N(C)S(=O)(=O)c3ccccc3)cc2)c1,i,i,i,7*,i
SMILES,RGS4 block,RGS4 act,MrgX1 ag,MrgX1 allo act,MrgX1 antagonist
CN(C(=O)c1cc(COc2ccc(F)cc2Cl)on1)C1CCCc2ccccc21 (stereo not given),i,-7.2*,i,i,i
COc1ccc(CCN=C(N)NS(=O)(=O)c2cc(F)ccc2F)cc1,i,i,i,i,i
Cc1ccccc1NS(=O)(=O)c1nnc(NC(=O)CC(C)C)s1,i,i,i,i,i
Cc1cc(OC(=O)c2ccccc2Br)cc(=O)n1C,i,i,i,10*,i
CC(=O)N1CCc2cc(Br)cc(S(=O)(=O)NCCCN3CCC(C)CC3)c21,·,·,i,i,i
O=C(CCC(=O)OCC(=O)c1cccc([N+](=O)[O-])c1)Nc1ccccc1Cl,i,i,i,i,-7*
O=C(O)c1ccccc1NS(=O)(=O)c1cccc(C(F)(F)F)c1,i,i,i,i,i
CCCCCCN1N=C(C)C(C(=O)c2ccc(Cl)cc2)C1=O (stereo not given),i,i,66*,i,i
COc1cc2ncc(S(=O)(=O)c3ccccc3)c(N3CCCC(C)C3)c2cc1OC (stereo not given),i,-7.3*,i,i,i
FC(F)(F)c1nnc2ccc(NCc3ccccc3)nn12,i,i,i,i,i
CN1CCN(CCCOc2ccc(-c3ccccc3)cc2)CC1,i,-9.3*,i,i,i
COC(=O)c1ccc2c(c1)C(=O)/C(=C/c1ccc(O)cc1)O2,i,i,i,i,-5.3*
CCOc1cc(/C=C2/SC(=S)NC2=O)ccc1OC(=O)c1ccco1,i,i,i,i,i
Cc1coc2cc3oc(=O)c(CCC(=O)NCCCn4ccnc4)c(C)c3cc12,i,i,i,i,i
O=C(CCl)c1ccc2c(c1)CCN2C(=O)C1CC1,7.1*,i,33*,i,i
Cc1cc(C)cc(NC(=O)CSCc2cc(=O)n3ccsc3n2)c1,i,i,i,i,i
O=C(O)c1ccc(N/N=C/C=C/c2ccc([N+](=O)[O-])o2)cc1,i,i,i,i,-4.6*
Clc1ccsc1-c1ccc2ccccc2n1,i,i,i,i,i
CCOC(=O)/C(C#N)=C\c1ccc2c(c1)OCO2,i,i,i,i,i
O=C(C[n+]1cccc(Br)c1)c1ccc(-c2ccccc2)cc1,i,-7*,i,i,i
N#Cc1ccsc1NC(=O)c1cccc([N+](=O)[O-])c1,i,i,i,i,i
COc1cc(C2NC(C(=O)O)Cc3c2[nH]c2ccccc32)cc(OC)c1OC (stereo not given),i,i,i,i,i
COc1ccc2[nH]c(CN3CCN(CC=C(C)C)C(CCO)C3)c(C)c2c1 (stereo not given),i,i,i,i,i
Cc1ccc(S(=O)(=O)/N=C2\C=C(Nc3cccc(C(=O)O)c3)C(=O)c3ccccc32)cc1,i,i,i,i,i
